High-throughput results deposited in PubChem BioAssay by NMMLSC.
GSH fluor: compound fluorescence on glutathione beads, profiling panel, artefact control, biophysical, 488/530 nm, flow cytometry; GSH beads flow cytometry, compound fluorescence 488/530 nm; active compounds read high; fluorescence (KMESF) at 10 µM; 190,000 tested, 0.25% active; in the data active means fluorescence above about 89;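 further: glutathione beads carrying GST-tagged Bcl family fusion proteins plus one bare bead set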
Arr AP2 block: inhibitors of beta-arrestin/AP2 binding, primary screen, biochemical, GPCR trafficking, flow cytometry | 340,000 tested, 0.31% active | FITC-arrestin peptide / GST-AP2 beads; AP2 beta2 appendage carries R879A mutation | beta-arrestin 1 C-terminal peptide binding to AP2 beta2-adaptin appendage (human) | inhibition, % at 10 µM;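 active means inhibition above a set limit, near 3 SD of compounds lacking own fluorescence, cut at about 54% in these data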
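Material – AP2 appendage R879A on GSH beads · Buffer or medium – PBS with 0.05% Tween 20 and 0.1% BSA · Probe or stimulus – fluorescein-tagged arrestin peptide at 50 nM final · Incubation – compound with beads 12 min RT, then probe 1 h RT · Detection – high-throughput flow cytometry of beads, ex 488, em 535 nm · Evaluation – percent response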
Pemphigus Ab inh: inhibitors of pemphigus antibody binding to DSG3, primary screen, biochemical, bead-based, flow cytometry, scFv-GFP; DSG3-coupled beads, scFv-anti-DSG3-GFP binding; active compounds read low; AID 588358, 2011; 310,000 tested, 0.48% active; Desmoglein-3 (Homo sapiens), P32926; binding (percent of control), % at 10 µM;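 active means binding more than 3 SD below its plate's average and above zero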;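 further: hits lower antibody fragment binding to DSG3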
Avidin bead fluor: green autofluorescence of compounds with avidin beads – biophysical, 488/530 nm, flow cytometry, artefact control, profiling panel. 220,000 tested, 0.38% active. compound fluorescence 488/530 nm; active compounds read high. fluorescence (KMESF) at 10 µM; in the data active means fluorescence above about 47
Arr-AP2 CP1: inhibitors of arrestin peptide binding to AP2, confirmation, biochemical, cherry pick 1, flow cytometry beads; shares compounds with Arr AP2 block; GST-AP2 beads, FITC arrestin peptide binding; GST-fused beta2-adaptin appendage, R879A mutant; inhibition, % at 10 µM; 1,300 tested, 2% active;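 active means inhibition above a set limit, roughly 3 SD of non-fluorescent compound noise, cut at about 38% in these data; inactive means inhibition at or below that limit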;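 further: loss of bead fluorescence from 50 nM FITC arrestin peptide bound to appendage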
Target sequence (P63010 whole entry, looked up, the tested form may be a part, one chain of several): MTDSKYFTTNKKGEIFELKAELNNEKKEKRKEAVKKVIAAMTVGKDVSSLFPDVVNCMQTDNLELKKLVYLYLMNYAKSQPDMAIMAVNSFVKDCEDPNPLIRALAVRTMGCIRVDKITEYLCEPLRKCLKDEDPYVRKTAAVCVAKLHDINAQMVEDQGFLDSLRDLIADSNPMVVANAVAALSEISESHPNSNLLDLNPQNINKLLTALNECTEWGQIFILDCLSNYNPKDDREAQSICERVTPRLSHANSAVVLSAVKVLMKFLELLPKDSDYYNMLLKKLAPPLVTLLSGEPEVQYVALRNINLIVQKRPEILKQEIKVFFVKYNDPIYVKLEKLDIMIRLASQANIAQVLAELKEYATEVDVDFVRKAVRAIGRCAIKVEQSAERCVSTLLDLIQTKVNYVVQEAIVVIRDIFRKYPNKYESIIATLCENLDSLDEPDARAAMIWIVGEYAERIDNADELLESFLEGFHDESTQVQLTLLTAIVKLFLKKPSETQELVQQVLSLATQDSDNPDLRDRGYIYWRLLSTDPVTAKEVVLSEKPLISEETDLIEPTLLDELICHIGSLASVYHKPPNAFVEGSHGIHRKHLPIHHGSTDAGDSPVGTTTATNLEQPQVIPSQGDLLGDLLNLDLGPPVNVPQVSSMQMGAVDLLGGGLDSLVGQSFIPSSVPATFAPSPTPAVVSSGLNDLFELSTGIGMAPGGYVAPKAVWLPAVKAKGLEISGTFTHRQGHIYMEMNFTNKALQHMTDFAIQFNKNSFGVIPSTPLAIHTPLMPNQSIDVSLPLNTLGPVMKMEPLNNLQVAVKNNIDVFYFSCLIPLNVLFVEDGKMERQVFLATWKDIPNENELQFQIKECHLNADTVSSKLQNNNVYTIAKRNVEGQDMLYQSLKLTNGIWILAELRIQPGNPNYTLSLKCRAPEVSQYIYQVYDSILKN
GST GSH counter: GST-fluorescein capture on glutathione beads, confirmation, artefact control for arrestin-AP2 inhibitor project, biochemical, cherry pick 1, flow cytometry; shares compounds with Arr AP2 block; GST-fluorescein binding to GSH beads, fluorescence, counter-screen; inhibition, % at 10 µM; 1,300 tested, 2% active; AID 588338, 2011;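 active means inhibition above 50%, about 3 SD of the inhibition seen with non-fluorescent compounds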;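 further: fluorescein maleimide labelled GST captured on 4 micron glutathione beads; higher means more loss of bead fluorescence from quenching or blocked binding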
Of the large screens only hits and unclear results are named; the others gave an inactive call (follow-up assays come after a bar, where shown). Rows were chosen to be rich in hits. Some 1.1% of all compounds tested hit in one or more screens of this group.

S=C(Nc1ccc(CN2CCCCC2)cc1)Nc1cccc(Cl)c1Cl	none (no result: GSH fluor, Avidin bead fluor)
CCOC(=O)Cn1c(=O)oc2cc(S(=O)(=O)Nc3cc(OCC)ccc3OCC)ccc21	Arr AP2 block 57 (no result: Pemphigus Ab inh, Avidin bead fluor) | Arr-AP2 CP1 inactive | GST GSH counter inactive
COc1ccccc1CNC(=O)Cn1cnnn1	none (no result: GSH fluor, Avidin bead fluor)
CCOC(=O)c1ccc2c(c1)sc(=NC(=O)c1ccco1)n2CCOC	none
O/C=c1\ccc2cccc3nc(C(F)(F)F)nc1c23	none (no result: GSH fluor, Avidin bead fluor)
COc1cccc(-n2c(-c3ccco3)nc3nc4ccccc4nc32)c1	Arr AP2 block 75 | Arr-AP2 CP1 65 | GST GSH counter 174
O=C(CC(=O)c1c(F)cccc1Cl)c1ccccc1O	none (no result: GSH fluor, Avidin bead fluor)
O=C(NN1CCOCC1)c1cccc(Cl)c1	Arr AP2 block 71 (no result: GSH fluor, Pemphigus Ab inh, Avidin bead fluor) | Arr-AP2 CP1 inactive | GST GSH counter inactive
O=C(CN1C(=O)NC(c2ccccc2)(c2ccccc2)C1=O)NC1CCCC1	none (no result: GSH fluor, Avidin bead fluor)
Oc1cc2c(cc1C(c1ccc(Br)cc1)N1CCCC1)OCO2 (stereo not given)	Arr AP2 block 60 | Arr-AP2 CP1 inactive | GST GSH counter inactive
CC(=O)C1CCC2C3CCC4CC(=O)CCC4(C)C3C(C)(O)CC12C (stereo not given)	none (no result: GSH fluor, Avidin bead fluor)
CC(=O)c1ccc(NC(=O)C2C3C=CC(C3=C(c3ccccc3)c3ccccc3)C2C(=O)O)cc1 (stereo not given)	Arr AP2 block 56 | Arr-AP2 CP1 inactive | GST GSH counter inactive
COCCn1c(=NC(=O)CCS(=O)(=O)c2ccccc2)sc2cc(F)ccc21	none (no result: GSH fluor, Avidin bead fluor)
O=C(CC1C[C@H](C(=O)N2CCOCC2)[C@@]2(CCC3CCCC3)c3[nH]c4ccccc4c3CCN2C1=O)NCCc1ccccn1 (stereo not given in full)	none (no result: GSH fluor, Avidin bead fluor)
O=C(C[C@H]1C/C=C\C[C@@H](Cc2ccc(F)cc2)C(=O)OC[C@@H](Cc2c[nH]c3ccccc23)NC1=O)NCCO	none (no result: GSH fluor, Pemphigus Ab inh, Avidin bead fluor)
COc1cc(NC(=O)C(C)Oc2ccccc2)c(C(=O)O)cc1OC (stereo not given)	none (no result: Pemphigus Ab inh) | Arr-AP2 CP1 inactive | GST GSH counter inactive
CCOC(=O)Cn1c(=NC(=O)c2cccs2)sc2cc(C(=O)OC)ccc21	Arr AP2 block 106, Pemphigus Ab inh 18 | Arr-AP2 CP1 inactive
Cc1cc(C)c(N2C(=O)C3C4CC(=O)C(c5ccccc54)C3C2=O)c(C)c1 (stereo not given)	none (no result: GSH fluor)
CC(C)c1ccc(OCc2ccc(C(=O)N3CCN(c4ccccn4)CC3)cc2)cc1	Arr AP2 block 56 | Arr-AP2 CP1 inactive | GST GSH counter inactive
Cc1ccc(C(=O)OCC(=O)N2CCCc3ccccc32)cc1C	none (no result: GSH fluor, Avidin bead fluor)
Cc1ccc(NC(=O)CN(CCc2ccccc2)S(C)(=O)=O)cc1	none (no result: GSH fluor, Avidin bead fluor)
O=c1[nH]c(=O)c2nc(-c3ccc(Cl)cc3)cnc2[nH]1	none
COc1cc(-c2c(C(C)=O)c(C)nc3c2C(=O)c2ccccc2-3)cc(OC)c1OC	Arr AP2 block 59 (no result: GSH fluor, Avidin bead fluor) | Arr-AP2 CP1 inactive | GST GSH counter inactive
O=c1c2cnn(-c3ccc(F)cc3)c2ncn1Cc1ccc(F)cc1	Arr AP2 block 90 | Arr-AP2 CP1 inactive | GST GSH counter inactive
CCn1cc(C(=O)Nc2ccc(C)c([N+](=O)[O-])c2)cn1	Arr AP2 block 57 | Arr-AP2 CP1 inactive | GST GSH counter inactive
O=C(Cc1ccccc1C(=O)O)Nc1cccc2ccccc12	Arr AP2 block 60 (no result: GSH fluor, Pemphigus Ab inh, Avidin bead fluor) | Arr-AP2 CP1 inactive | GST GSH counter inactive
COc1cc(C2C(C(C)=O)=C(O)C(=O)N2CCN(C)C)ccc1O (stereo not given)	Arr AP2 block 69 | Arr-AP2 CP1 inactive | GST GSH counter inactive
O=C(Cc1ccccc1[N+](=O)[O-])N1CCOCC1	none (no result: GSH fluor, Avidin bead fluor)
COc1cc2c(cc1OC)CN(C(=O)c1ccc3[nH]c(C)c(C)c3c1)CC2	none (no result: GSH fluor, Avidin bead fluor)
N#Cc1c(N)sc(=S)c2c1CCCC2	Arr AP2 block 89 | Arr-AP2 CP1 inactive | GST GSH counter inactive
CCSc1nnc(-c2sc3nnc(-c4ccccc4)c(-c4ccccc4)c3c2N)o1	Arr AP2 block 73 | Arr-AP2 CP1 inactive | GST GSH counter inactive
O=C(Oc1cccc(C(=S)N2CCCCC2)c1)c1ccccc1	Arr AP2 block 56 | Arr-AP2 CP1 inactive | GST GSH counter inactive
Cc1ccc(C(=O)N/C(=C\c2ccco2)C(=O)NCCN2CCOCC2)cc1C	Arr AP2 block 56 (no result: GSH fluor, Avidin bead fluor) | Arr-AP2 CP1 inactive | GST GSH counter inactive
O=C(/C=C/c1ccccc1[N+](=O)[O-])NCCCN1CCCC1=O	Arr AP2 block 57 (no result: GSH fluor, Avidin bead fluor) | Arr-AP2 CP1 inactive | GST GSH counter inactive
CN(C)S(=O)(=O)c1cc(NC(=O)COC(=O)C2CSC3(C)CCC(=O)N23)ccc1Cl (stereo not given)	none | Arr-AP2 CP1 inactive | GST GSH counter inactive
Cc1ccc(-n2nc3c(=O)n(CC(=O)NC4CCCCC4)nc(C)c3c2C)cc1	none (no result: GSH fluor, Avidin bead fluor)
CCN1/C(=C/c2ccc3cc(C)ccc3[n+]2C)Sc2ccc3sccc3c21	Arr AP2 block 78, Pemphigus Ab inh 3.0 | Arr-AP2 CP1 68 | GST GSH counter inactive
CCOC(=O)Cn1c(=O)oc2cc(S(=O)(=O)Nc3cc(Cl)ccc3OC)ccc21	none
Clc1ccc(-c2csc(N/N=C/c3ccc4c(c3)OCO4)n2)cc1	Arr AP2 block 79 | Arr-AP2 CP1 inactive | GST GSH counter inactive
CC(C)C(=O)OCC(=O)Nc1ccc(N=Nc2ccccc2)cc1	Arr AP2 block 56 | Arr-AP2 CP1 inactive | GST GSH counter inactive
CCC(CC)NC(=O)COn1nnc2ccc(S(=O)(=O)N3CCOCC3)cc21	none (no result: GSH fluor, Avidin bead fluor)
O=C(Nc1ccc(F)cc1)N(CCCN1CCOCC1)Cc1cc2cc3c(cc2[nH]c1=O)OCO3	Arr AP2 block 68 | Arr-AP2 CP1 inactive | GST GSH counter inactive
COc1ccc(Cl)cc1NC(=O)COC(=O)C1CCCCC1	Arr AP2 block 57 (no result: GSH fluor, Pemphigus Ab inh, Avidin bead fluor) | Arr-AP2 CP1 inactive | GST GSH counter inactive
CC(=O)CCSc1ncnc2sc(-c3ccccc3)cc12	none (no result: GSH fluor, Avidin bead fluor)
CCCCn1c(N)c(N(CCOC)C(=O)C2CCCN(C(=O)c3ccc(Cl)cc3)C2)c(=O)[nH]c1=O (stereo not given)	none (no result: GSH fluor, Avidin bead fluor)
CCOc1ccc2nc(NCCNC(=O)C3CC3)c(C)cc2c1	none (no result: GSH fluor, Avidin bead fluor)
COc1ccc(C(=O)NC2CCC(O)CC2)cc1S(=O)(=O)NCc1ccc(Cl)cc1 (stereo not given)	Arr AP2 block 80 (no result: GSH fluor, Avidin bead fluor) | Arr-AP2 CP1 inactive | GST GSH counter inactive
COc1ccc(CCN(C)C(=O)c2cc(-c3ccccc3)nc3ccc(C)cc23)cc1OC	Arr AP2 block 67 (no result: GSH fluor, Avidin bead fluor) | Arr-AP2 CP1 inactive | GST GSH counter inactive
CCN(Cc1ccccc1)C(=O)CCNS(=O)(=O)c1cc(Br)cnc1N	none (no result: GSH fluor, Avidin bead fluor)
O=c1c2ccccc2c(C=NC2CCS(=O)(=O)C2)c(O)n1-c1ccccc1 (stereo not given)	none
COc1ccc(NC(=O)N(CCN2CCCC2)Cc2cc3cc(OC)c(OC)cc3[nH]c2=O)cc1	Arr AP2 block 87 | Arr-AP2 CP1 inactive | GST GSH counter inactive
